In ChEMBL document CHEMBL4765234 (J Med Chem, 2016):
Active and inactive are the calls of the source. No cut-off for these calls is given here.

What was measured:
[1] = molecular target: Free fatty acid receptor 1 (Mus musculus) (UniProt Q76JU9); assay: Agonist activity at GPR40 in mouse MIN6 cells assessed as induction of glucose-mediated insulin secretion incubated for 2 hrs by ELISA; type: cell-based
Procedure, shortened: (§1)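 Glucose-dependent insulin secretion in mouse MIN6 cells or rat islet cells, scored as secretion above the glucose-alone level.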

[2] = molecular target: T1, Peroxisome proliferator-activated receptor gamma (Homo sapiens) (UniProt P37231); assay: Displacement of [3H]-[…] from PPARgamma (unknown origin) expressed in baculovirus infected Sf9 insect cells upto 30 uM measured after 10 hrs by microbeta scintillation counting analysis; conditions: dose microM <=30, time 10.0 hrs
T1 sequence (whole entry): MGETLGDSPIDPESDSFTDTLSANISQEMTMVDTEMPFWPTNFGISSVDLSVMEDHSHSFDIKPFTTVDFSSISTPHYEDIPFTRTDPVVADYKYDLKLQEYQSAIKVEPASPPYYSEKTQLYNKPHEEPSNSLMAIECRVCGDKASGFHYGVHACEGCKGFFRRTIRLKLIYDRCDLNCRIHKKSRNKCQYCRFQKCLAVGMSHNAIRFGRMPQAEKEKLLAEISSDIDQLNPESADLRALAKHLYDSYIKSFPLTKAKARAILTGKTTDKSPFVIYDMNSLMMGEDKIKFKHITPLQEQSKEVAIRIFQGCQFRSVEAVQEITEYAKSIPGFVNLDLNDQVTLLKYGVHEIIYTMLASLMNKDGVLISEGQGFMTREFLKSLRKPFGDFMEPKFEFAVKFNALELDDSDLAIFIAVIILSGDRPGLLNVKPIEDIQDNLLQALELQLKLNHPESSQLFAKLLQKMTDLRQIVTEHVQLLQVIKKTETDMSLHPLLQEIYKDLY
Procedure, shortened: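 Scintillation proximity assay. Sf9 lysates with baculovirus-expressed PPARα (0.3 μg), PPARδ (0.5 μg) or PPARγ (1.25 μg), each with RXRα, were bound via biotinylated DR2 oligo (0.126 nM) to streptavidin yttrium silicate beads. Buffer was HEPES pH 7.8 with KCl, MgCl2, DTT, CHAPS, 14% glycerol and salmon sperm DNA. A 3H reference agonist ligand was used, with 11 compound concentrations, for 10 h. Nonspecific binding was defined with 10000 nM unlabeled reference. Ki was derived from IC50.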

[3] = molecular target: T2, Free fatty acid receptor 1 (Homo sapiens, UniProt O14842); assay: Displacement of [3H]-(S)-2-(6-((2',6'-dimethyl-4'-(3-(methylsulfonyl)propoxy)biphenyl-3-yl)methoxy)-2,3-dihydrobenzofuran-3-yl)acetic acid from human recombinant full-length GPR40 expressed in human HEK293 cell membrane assessed as dissociation constant measured after 2 hrs by radioligand competitive assay; type: cell membranes
T2 sequence (O14842 whole entry): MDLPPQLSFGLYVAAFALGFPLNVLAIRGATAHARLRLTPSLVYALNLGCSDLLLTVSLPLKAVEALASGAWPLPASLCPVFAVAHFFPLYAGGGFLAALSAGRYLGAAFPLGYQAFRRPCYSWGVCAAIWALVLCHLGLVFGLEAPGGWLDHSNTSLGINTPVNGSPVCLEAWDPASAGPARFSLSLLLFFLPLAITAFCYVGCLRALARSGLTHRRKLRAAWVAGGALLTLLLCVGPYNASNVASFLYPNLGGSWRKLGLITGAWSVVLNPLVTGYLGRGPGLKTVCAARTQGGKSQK

[4] = molecular target: T2, Free fatty acid receptor 1; assay: Displacement of [3H]-(S)-2-(6-((2',6'-dimethyl-4'-(3-(methylsulfonyl)propoxy)biphenyl-3-yl)methoxy)-2,3-dihydrobenzofuran-3-yl)acetic acid from human recombinant full-length GPR40 expressed in human HEK293 cell membrane assessed as residence time by radioligand competitive assay; type: cell membranes; conditions: filed as agonist
Procedure, shortened: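 Residence time came from competitive association kinetics. [3H]-radioligand binding to human GPR40 HEK293 membranes (5 μg, rt, Tris/Ca/Mg/0.1% BSA buffer) was measured at time points over 0–3 h, with and without several concentrations of unlabeled test compound. Fits used association and dissociation rates of the radioligand from independent kinetic experiments.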

[5] = molecular target: T2, Free fatty acid receptor 1; assay: Agonist activity at human recombinant full-length Prolink-tagged GPR40 fused with EA-tagged beta-arrestin expressed in human HEK293 cells assessed as induction of beta-arrestin recruitment measured after 90 mins by beta-galactosidase based PathHunter assay; type: cell-based
Procedure, shortened: (§2)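 PathHunter β-gal complementation. Cells were incubated overnight at 5000/well in medium with 1% heat-inactivated FBS. Compound was added as a 20-point 2-fold series from a top final of 100 μM (1% DMSO) for 90 min at 37 °C, followed by detection reagents and chemiluminescence read after 1 h at rt.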

[6] = Dissociation constant, pKa2 of compound by potentiometric method; type: physicochemical
Procedure, shortened: (§3)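 pKa values measured potentiometrically.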

[7] = molecular target: T2, Free fatty acid receptor 1; assay: Agonist activity at human recombinant full length GPR40 overexpressed in human HEK293 cells assessed as increase in intracellular calcium level measured over 3 mins by calcium 4 dye based FLIPR assay relative to 100 uM linoleic acid; type: functional, cell-based; conditions: filed as agonist
Procedure, shortened: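 HEK293 cells overexpressing hGPR40 (25K/well) were cultured overnight in DMEM/F12 with 0.2% FBS and geneticin. Compound was tested at 40 μM–0.1 nM final (20-point, 1% DMSO), and FLIPR fluorescence was read over 3 min.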

[8] = molecular target: T2, Free fatty acid receptor 1; assay: Agonist activity at human recombinant full-length Prolink-tagged GPR40 fused with EA-tagged beta-arrestin expressed in human HEK293 cells assessed as induction of beta-arrestin recruitment measured after 90 mins by beta-galactosidase based PathHunter assay relative to control; type: cell-based; conditions: filed as agonist; procedure, shortened: as §2
[9] = molecular target: Free fatty acid receptor 1 (Rattus norvegicus) (UniProt Q8K3T4); assay: Agonist activity at GPR40 in Sprague-Dawley rat pancreatic islets assessed as induction of glucose-mediated insulin secretion measured after 90 mins in EBSS buffer by ELISA; type: tissue-based; conditions: Pancreatic islet; procedure, shortened: as §1
Sequence of Free fatty acid receptor 1 (Rattus norvegicus) (Q8K3T4 whole entry, the tested form may be a part): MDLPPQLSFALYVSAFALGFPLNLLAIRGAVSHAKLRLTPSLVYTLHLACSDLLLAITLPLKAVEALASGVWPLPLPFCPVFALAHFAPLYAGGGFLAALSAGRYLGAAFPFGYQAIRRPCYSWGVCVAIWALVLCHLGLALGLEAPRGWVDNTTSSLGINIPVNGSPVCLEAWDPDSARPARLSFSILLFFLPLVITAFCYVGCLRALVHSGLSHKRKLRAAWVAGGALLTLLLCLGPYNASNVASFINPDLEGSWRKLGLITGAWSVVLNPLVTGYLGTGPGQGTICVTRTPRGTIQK

[10] = molecular target: Free fatty acid receptor 1 (Rattus norvegicus, UniProt Q8K3T4); assay: Agonist activity at Prolink-tagged rat GPR40 fused with EA-tagged beta-arrestin expressed in human U2OS cells assessed as induction of beta-arrestin recruitment measured after 90 mins by beta-galactosidase based PathHunter assay; type: cell-based; procedure, shortened: as §2
Sequence of Free fatty acid receptor 1 (Rattus norvegicus, UniProt Q8K3T4) (Q8K3T4 whole entry, the tested form may be a part): as above

[11] = molecular target: T2, Free fatty acid receptor 1; assay: Displacement of [3H]-TAK-875 from human recombinant full-length GPR40 expressed in human HEK293 cell membrane incubated for 2 hrs by solid scintillation counting method; type: cell membranes; conditions: for Activity: filed as agonist
[12] = Protein binding in plasma (unknown origin) by equilibrium dialysis method; type: ADME, cell-free; conditions: human, read-out: PPB
Procedure, shortened: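 Plasma protein binding measured by equilibrium dialysis.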

[13] = molecular target: T2, Free fatty acid receptor 1; assay: Agonist activity at human recombinant full length GPR40 overexpressed in human HEK293 cells assessed as increase in inositol phosphate accumulation in presence of terbium cryptate-labeled anti IP1/d2-labelled IP1 measured after 120 mins by HTRF assay; type: functional, cell-based
Procedure, shortened: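 HEK293 hGPR40 cells (20K/well) were cultured overnight, washed, and held in IP1 stimulation buffer. IP-1 was measured by competitive HTRF immunoassay with terbium cryptate anti-IP1 mAb and d2-labelled IP1.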

[14] = molecular target: Free fatty acid receptor 1 (Mus musculus) (UniProt Q76JU9); assay: Agonist activity at Prolink-tagged mouse GPR40 fused with EA-tagged beta-arrestin expressed in human U2OS cells assessed as induction of beta-arrestin recruitment measured after 90 mins by beta-galactosidase based PathHunter assay relative to control; type: cell-based; conditions: filed as agonist; procedure, shortened: as §2
[15] = Dissociation constant, pKa1 of compound by potentiometric method; type: physicochemical; procedure, shortened: as §3

Sequence of Free fatty acid receptor 1 (Mus musculus) (Q76JU9 whole entry, the tested form may be a part): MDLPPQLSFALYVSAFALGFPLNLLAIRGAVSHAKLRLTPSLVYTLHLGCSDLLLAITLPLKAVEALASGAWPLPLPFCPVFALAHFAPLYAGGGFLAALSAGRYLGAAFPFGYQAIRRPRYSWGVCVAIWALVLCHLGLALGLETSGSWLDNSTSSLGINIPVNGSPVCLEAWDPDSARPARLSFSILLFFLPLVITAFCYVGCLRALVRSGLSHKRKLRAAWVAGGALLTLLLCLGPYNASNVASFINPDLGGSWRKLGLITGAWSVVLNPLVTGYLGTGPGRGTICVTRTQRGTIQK

Compound | Activity [1] | Activity [2] | Kd [3] [nM] | TIME [4] [h] | EC50 [5] [nM] | pKa [6] | Emax [7] [%] | Emax [8] [%] | Activity [9] | EC50 [10] [nM] | Ki [11] [nM] | fraction unbound [12] | EC50 [13] [nM] | Emax [14] [%] | pKa [15] | Activity ([1]; filed as agonist) | Activity ([9]; filed as agonist) | Activity [11]
O=C(O)CCc1ccc(OCc2ccc(CN3CCC4(C=Cc5ccccc54)CC3)cc2)cc1F | inactive | inactive | 58 | 0.2 | 340 | 7.7 | 80 | 144 | inactive | 160 | 68 | < 0.01 | 39 | 127 | 3.9 |  |  | 
CC#C[C@@H](CC(=O)O)c1ccc(OCc2ccc(CN3CCC4(CCc5ccccc54)CC3)cc2)cc1 |  | inactive | 2.2 | 1.1 | 11 | 8.6 | 46 | 137 |  | 1.3 | 4.6 | < 0.01 | 6.2 | 135 | 4.6 | Active | Active | 
CC#C[C@@H](CC(=O)O)c1ccc(OCc2ccc(CN3CCC4(CC3)CN(C)c3ccccc34)cc2)cc1 |  | inactive | 9.5 | 0.783 | 56 | 8.3 | 47 | 134 |  | 5.5 | 11 | < 0.01 | 12 | 131 | 4.3 | Active | Active | 
O=C(O)C[C@@H](c1ccc(OCc2ccc3nc(-c4ccccc4)nn3c2)cc1)c1ccon1 | inactive | inactive | 37 | 0.367 | 600 |  | 54 | 141 | inactive | 14000 | 79 | < 0.01 | 68 | 98 | 1.9 |  |  | 
CC#C[C@@H](CC(=O)O)c1ccc(OCc2ccc(CN3CCCc4cccc(OC)c43)s2)cc1 |  |  |  |  | 7 | 6 |  | 139 |  | 3 |  | < 0.01 |  | 137 | 3.4 |  |  | Dose-dependent effect
CC#C[C@@H](CC(=O)O)c1ccc(OCc2ccc(CN3CCC4(CCc5ccccc54)CC3)s2)cc1 |  | inactive | 3.5 | 1.03 | 7.9 | 7.9 | 50 | 121 |  | 1.7 | 8.2 | < 0.01 | 6.1 | 126 | 3.4 | Active | Active | Dose-dependent effect
CC#C[C@@H](CC(=O)O)c1ccc(OCc2ccc(CN3CCC4(C=Cc5ccccc54)CC3)s2)cc1 |  | inactive | 2 | 0.667 | 5.3 | 7.4 | 50 | 116 |  | 0.93 | 4.8 | < 0.01 | 0.6 | 119 | 4.2 | Active | Active | 
CC#C[C@@H](CC(=O)O)c1ccc(OCc2ccc(CN3CCC4(C=Cc5ccccc54)CC3)cc2)cc1 [LY2881835] |  | inactive | 2.5 | 2 |  | 8.1 | 62 | 137 |  |  |  | < 0.01 | 1.2 | 133 | 4.1 | Active | Active | Dose-dependent effect
